Experimental data from ChEMBL document CHEMBL5303300, “EUbOPEN Chemogenomics Library - Multiplex” (2023).
Values joined by “and” are separate entries in the source; they are usually repeats but may differ in a detail not shown here. Identical values can stand only once.

Key:
[1] = tested on: U2OS; assay: Multiplex assay against U2OS; format: toxicity, cell-based; settings: human, number of replicates 2
How it was run: (§1)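 Live cells were stained at seeding with Hoechst33342, BioTracker Green Microtubule Cytoskeleton Dye, MitoTracker Red and Annexin V Alexa Fluor 680. Following compound addition, they were imaged on a CQ1 microscope at 37°C and 5% CO2 and gated by CellPathfinder machine learning into Hoechst high-intensity objects or normal cells, with normal cells split into healthy, pyknosed or fragmented nuclei and pyknosed cells into mitotic or apoptotic. Tubulin, mitochondrial-mass and membrane-permeability phenotypes are per cents of healthy-nucleus cells.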

[2] = tested on: Fibroblast; assay: Multiplex assay against human fibroblast; format: toxicity, cell-based; settings: number of replicates 2; how it was run: as §1
[3] = 24 h, 10 µM, compound concentration 10 uM
[4] = 48 h, 1 µM, compound concentration 1 uM
[5] = 48 h, 10 µM, compound concentration 10 uM
[6] = 12 h, 1 µM, compound concentration 1 uM
[7] = 12 h, 10 µM, compound concentration 10 uM
[8] = 24 h, 1 µM, compound concentration 1 uM

CC(C)N1CCN(Cc2cnc(-c3cc(-c4cccc5[nH]ccc45)cc4[nH]ncc34)o2)CC1 [NEMIRALISIB]
Population Apoptotic (%) [1, 3]: 33% and 60%
Population Fragmented Nuclei (%) [1, 3]: 10%
Population Healthy Nuclei (%) [1, 3]: 52% and 55%
Population Hoechst High Intensity Objects (%) [1, 3]: 2% and 0%
Population Membrane Permeable-Phenotype (%) [1, 3]: 4% and 8%
Population Mitochondria Different-Phenotype (%) [1, 3]: 36% and 43%
Population Mitotic Cells (%) [1, 3]: 66% and 39%
Population Normal (%) [1, 3]: 97% and 99%
Population Pyknosed Nuclei (%) [1, 3]: 37% and 34%
Population Tubulin-Different-Phenotype (%) [1, 3]: 32% and 33%
Population Apoptotic (%) [1, 4]: 47% and 70%
Population Fragmented Nuclei (%) [1, 4]: 4% and 3%
Population Healthy Nuclei (%) [1, 4]: 74% and 88%
Population Hoechst High Intensity Objects (%) [1, 4]: 0%
Population Membrane Permeable-Phenotype (%) [1, 4]: 1% and 2%
Population Mitochondria Different-Phenotype (%) [1, 4]: 1% and 0%
Population Mitotic Cells (%) [1, 4]: 52% and 29%
Population Normal (%) [1, 4]: 100%
Population Pyknosed Nuclei (%) [1, 4]: 20% and 8%
Population Tubulin-Different-Phenotype (%) [1, 4]: 81% and 76%
Population Apoptotic (%) [1, 5]: 60% and 67%
Population Fragmented Nuclei (%) [1, 5]: 23% and 8%
Population Healthy Nuclei (%) [1, 5]: 25% and 55%
Population Hoechst High Intensity Objects (%) [1, 5]: 3% and 2%
Population Membrane Permeable-Phenotype (%) [1, 5]: 12% and 11%
Population Mitochondria Different-Phenotype (%) [1, 5]: 37% and 35%
Population Mitotic Cells (%) [1, 5]: 39% and 32%
Population Normal (%) [1, 5]: 96% and 97%
Population Pyknosed Nuclei (%) [1, 5]: 51% and 35%
Population Tubulin-Different-Phenotype (%) [1, 5]: 25% and 38%
Population Apoptotic (%) [2, 6]: 48% and 43%
Population Fragmented Nuclei (%) [2, 6]: 10%
Population Healthy Nuclei (%) [2, 6]: 72% and 64%
Population Hoechst High Intensity Objects (%) [2, 6]: 0%
Population Membrane Permeable-Phenotype (%) [2, 6]: 6% and 3%
Population Mitochondria Different-Phenotype (%) [2, 6]: 2% and 0%
Population Mitotic Cells (%) [2, 6]: 51% and 56%
Population Normal (%) [2, 6]: 100% and 99%
Population Pyknosed Nuclei (%) [2, 6]: 16% and 24%
Population Tubulin-Different-Phenotype (%) [2, 6]: 19% and 9%
Total Cell Count [2, 6]: 206 and 286
Population Apoptotic (%) [2, 7]: 32% and 38%
Population Fragmented Nuclei (%) [2, 7]: 7% and 15%
Population Healthy Nuclei (%) [2, 7]: 63% and 69%
Population Hoechst High Intensity Objects (%) [2, 7]: 0% and 2%
Population Membrane Permeable-Phenotype (%) [2, 7]: 7%
Population Mitochondria Different-Phenotype (%) [2, 7]: 6% and 12%
Population Mitotic Cells (%) [2, 7]: 67% and 61%
Population Normal (%) [2, 7]: 100% and 97%
Population Pyknosed Nuclei (%) [2, 7]: 28% and 15%
Population Tubulin-Different-Phenotype (%) [2, 7]: 58% and 61%
Total Cell Count [2, 7]: 207 and 263
Population Apoptotic (%) [2, 8]: 50% and 62%
Population Fragmented Nuclei (%) [2, 8]: 8% and 10%
Population Healthy Nuclei (%) [2, 8]: 70%
Population Hoechst High Intensity Objects (%) [2, 8]: 0%
Population Membrane Permeable-Phenotype (%) [2, 8]: 7%
Population Mitochondria Different-Phenotype (%) [2, 8]: 2% and 1%
Population Mitotic Cells (%) [2, 8]: 50% and 37%
Population Normal (%) [2, 8]: 100%
Population Pyknosed Nuclei (%) [2, 8]: 20% and 19%
Population Tubulin-Different-Phenotype (%) [2, 8]: 25% and 11%
Total Cell Count [2, 8]: 201 and 273
Population Apoptotic (%) [2, 3]: 52% and 71%
Population Fragmented Nuclei (%) [2, 3]: 5% and 15%
Population Healthy Nuclei (%) [2, 3]: 72% and 68%
Population Hoechst High Intensity Objects (%) [2, 3]: 3% and 5%
Population Membrane Permeable-Phenotype (%) [2, 3]: 7% and 3%
Population Mitochondria Different-Phenotype (%) [2, 3]: 17% and 22%
Population Mitotic Cells (%) [2, 3]: 47% and 28%
Population Normal (%) [2, 3]: 96% and 95%
Population Pyknosed Nuclei (%) [2, 3]: 22% and 15%
Population Tubulin-Different-Phenotype (%) [2, 3]: 64% and 58%
Total Cell Count [2, 3]: 175 and 240
Population Apoptotic (%) [2, 4]: 54% and 64%
Population Fragmented Nuclei (%) [2, 4]: 11% and 12%
Population Healthy Nuclei (%) [2, 4]: 73% and 67%
Population Hoechst High Intensity Objects (%) [2, 4]: 0%
Population Membrane Permeable-Phenotype (%) [2, 4]: 9% and 3%
Population Mitochondria Different-Phenotype (%) [2, 4]: 3% and 0%
Population Mitotic Cells (%) [2, 4]: 45% and 35%
Population Normal (%) [2, 4]: 100%
Population Pyknosed Nuclei (%) [2, 4]: 15% and 19%
Population Tubulin-Different-Phenotype (%) [2, 4]: 15% and 7%
Total Cell Count [2, 4]: 214 and 290
Population Apoptotic (%) [2, 5]: 84% and 61%
Population Fragmented Nuclei (%) [2, 5]: 10% and 15%
Population Healthy Nuclei (%) [2, 5]: 69% and 68%
Population Hoechst High Intensity Objects (%) [2, 5]: 7% and 5%
Population Membrane Permeable-Phenotype (%) [2, 5]: 6% and 4%
Population Mitochondria Different-Phenotype (%) [2, 5]: 11% and 14%
Population Mitotic Cells (%) [2, 5]: 15% and 38%
Population Normal (%) [2, 5]: 92% and 94%
Population Pyknosed Nuclei (%) [2, 5]: 19% and 16%
Population Tubulin-Different-Phenotype (%) [2, 5]: 34% and 40%
Total Cell Count [2, 5]: 178 and 231
